Assays:
[1] = molecular target: Glutamate receptor ionotropic, AMPA (Rattus norvegicus, UniProt P19490+P19491+P19492+P19493); assay: In vitro inhibition of AMPA receptor mediated currents in primary cultured rat fetal hippocampal neurons; type: tissue-based, Hippocampus
Method in brief: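 Whole-cell patch clamp at −60 mV on hippocampal neurons from E19 Wistar rat fetuses, cultured 6–14 days (cytosine-arabinoside from day 6). Inward currents were evoked by bath-perfused kainate in pH 7.4 HEPES medium with CsCl pipet solution. Antagonist was bath-applied after 90 s preincubation in 0.3% DMSO final. Currents were normalized to the no-antagonist value, 5–6 cells per point, and the logistic fit gave IC50.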

Rattus norvegicus [2] = assay: Effect on total cerebral infarct volume measured 24 hour after permanent MCA occlusion in rat at a dose of 3 mg/kg (n=6); type: functional
Method in brief: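 Male Fischer-344 rats underwent permanent MCA occlusion and received a single ip dose in physiological saline (0.9% NaCl) immediately after occlusion. Rectal temperature was held at 37 ± 0.5 °C during surgery. At 24 h, under Nembutal, brains were TTC-stained and infarct areas measured, with volume by Cavalieri principle. Mean ± SD; ANOVA with Dunnett's test versus vehicle.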

Mus musculus [3] = assay: Effect on brain lesion measured 24 hour after permanent MCA occlusion in mice upon three i.p. doses of 30 mg/kg (n=12); type: functional; conditions: route intraperitoneal
Method in brief: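 Reference paradigm in male NMRI mice with permanent MCA occlusion, anesthetized with Avertin (240 mg/kg ip). Three ip injections of 30 mg/kg in physiological saline at 60, 70 and 85 min after occlusion (table footnote says 80 min). Infarct volume was measured at 24 h by TTC staining and Cavalieri calculation. Results are mean ± SD versus saline vehicle, ANOVA/Dunnett.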

Mus musculus [4] = assay: Effect on brain lesion measured 24 hour after permanent MCA occlusion in mice upon four i.p. doses of 10 mg/kg (n=10); type: functional; conditions: route intraperitoneal
Method in brief: (§1)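 Male NMRI mice (23–30 g) under Avertin anesthesia (240 mg/kg ip), rectal temperature held at 37 ± 0.5 °C during surgery, underwent permanent MCA occlusion. Four ip injections in 10% cremophor EL were given 1 h before and 0, 1 and 2 h after occlusion. At 24 h, infarct volume was measured by TTC staining (Cavalieri principle). Results are mean ± SD versus vehicle, ANOVA with Dunnett test.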

Rattus norvegicus [5] = assay: Effect on total cerebral infarct volume measured 24 hour after permanent MCA occlusion in rat upon four i.p. doses of 3 mg/kg (n=12); type: functional; conditions: route intraperitoneal
Method in brief: (§2)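 Male Fischer-344 rats with permanent MCA occlusion received four ip injections in 10% cremophor EL at 1, 2, 3 and 4 h after occlusion. Total infarct volume (cortex and striatum) was measured 24 h after occlusion by TTC staining with Cavalieri volume calculation. Results are mean ± SD versus vehicle group, ANOVA followed by Dunnett test.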

Rattus norvegicus [6] = assay: Effect on total cerebral infarct volume measured 24 hour after permanent MCA occlusion in rat upon four i.p. doses of 10 mg/kg (n=15); type: functional; conditions: route intraperitoneal; method in brief: as §2
Rattus norvegicus [7] = assay: Effect on total cerebral infarct volume measured 24 hour after permanent MCA occlusion in rat upon four i.p. doses of 30 mg/kg (n=10); type: functional; conditions: route intraperitoneal; method in brief: as §2
[8] = Volume of distribution was measured; type: ADME, organism-based; conditions: in vivo; read-out: Volume of distribution
Method in brief: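 Rats were given 2.5 mg/kg iv. Plasma was sampled at nine time points from 5 min to 7 h, precipitated with acetonitrile (1:5) and quantified by LC/MS/MS against matrix calibration curves with an internal standard, C18 column, water/acetonitrile with 0.1% acetic acid gradient. Volume of distribution was calculated from the concentration–time data.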

Rattus norvegicus [9] = assay: Half life was measured after iv injection in rats; conditions: in vivo
Rattus norvegicus [10] = assay: Plasma clearance was measured after iv injection in rats
Mus musculus [11] = assay: Effect on brain lesion measured 24 hr after permanent MCA occlusion in mice upon four i.p. doses of 30 mg/kg (n=8); type: functional; conditions: route intraperitoneal; method in brief: as §1
Mus musculus [12] = assay: Effect on brain lesion measured 24 hour after permanent MCA occlusion in mice upon four i.p. doses of 10 mg/kg (n=9); type: functional; conditions: route intraperitoneal; method in brief: as §1

c1ccc(C2=Nn3ccnc3Cc3cc4c(cc32)OCO4)cc1
IC50 [1]: 6.5 µM

Cc1nc2n(c1C)N=C(c1ccc(Cl)cc1)c1cc3c(cc1C2)OCO3
IC50 [1]: 10 µM

C[C@]12N[C@H](Cc3ccccc31)c1ccccc12 [DIZOCILPINE]
Total infarct volume (Rattus norvegicus [2]): 118 mm

Cc1nc2n(c1C)N=C(c1ccc(F)cc1)c1cc3c(cc1C2)OCO3
IC50 [1]: 10 µM

NS(=O)(=O)c1cccc2c1c([N+](=O)[O-])cc1nc(O)c(O)nc12 [NBQX]
Brain lesion (Mus musculus [3]): 18.4 mm³

Clc1nc2n(c1Cl)N=C(c1ccccc1)c1cc3c(cc1C2)OCO3
IC50 [1]: > 10 µM

Brc1nc2n(c1Br)N=C(c1ccccc1)c1cc3c(cc1C2)OCO3
IC50 [1]: > 10 µM

CC1=NN=C(c2ccc(N)cc2)c2cc3c(cc2C1)OCO3 [GYKI-52466]
IC50 [1]: 9 µM

Cc1nc2n(c1C)N=C(c1ccccc1)c1cc3c(cc1C2)OCO3
Brain lesion (Mus musculus [4]): 17.1 mm³ | Total infarct volume (Rattus norvegicus [5]): 138 mm³ | Total infarct volume (Rattus norvegicus [6]): 142 mm³ | Total infarct volume (Rattus norvegicus [7]): 132 mm³ | IC50 [1]: 3.4 µM | Vd [8]: 2.7 L/kg | half-life (Rattus norvegicus [9]): 72 min | clearance (Rattus norvegicus [10]): 54 mL/min/kg

Cc1c(CO)nc2n1N=C(c1ccccc1)c1cc3c(cc1C2)OCO3
Brain lesion (Mus musculus [11]): 23 mm³ | Brain lesion (Mus musculus [12]): 20.6 mm³ | IC50 [1]: 4.6 µM

— ChEMBL document CHEMBL1140317, “Novel alpha-amino-3-hydroxy-5-methyl-4-isoxazole propionate (AMPA) receptor antagonists of 2,3-benzodiazepine type: chemical synthesis, in vitro characterization, and in vivo prevention of acute neurodegeneration” (J Med Chem, 2005)
